# Source: PubChem BioAssay
# INS promoter act – TRM-6 insulin promoter activation. 130,000 tested, 0.81% active. activation, % at 2 µM. TRM-6 cells (human fetal islet line), insulin promoter eGFP reporter, imaging; plate-scaled: unstimulated 0, stimulated control 100. AID 1296;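 active means activation at 2 µM above a set limit, confirmed on inspection of the cell images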;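 further: share of cells whose green reporter signal exceeds an intensity cutoff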
#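 System – TRM-6 insulin promoter–eGFP reporter cells · Probe or stimulus – 0.75 µM tamoxifen as reporter inducer · Dosing – single-point 2 µM compound dose · Incubation – tamoxifen pre-incubation 15 h overnight, then compound exposure 48 h at 37 °C · Measured by – fixed-cell fluorescence microscopy, eGFP plus Hoechst · Evaluation – percent GFP-positive cells normalized to per-plate controls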
# The depositor's hits bear a star; [ ] = another dose, or the depositor's remark. This is one part of a sample in which hits are shown more often than they occur.
SMILES,INS promoter act
CC1=NN(c2cccc(C(=O)O)c2)C(=O)/C1=C\C=C\c1ccco1,455.6*
CCn1c(SCC(=O)N/N=C/c2cc(OC)c(O)c(OC)c2)nc2ccccc21,-2.7
CCCCn1nnnc1SCC(=O)NCc1ccccc1,266.7
COc1ccc2oc3ccc(OC)cc3c(=O)c2c1,145.2*
COc1ccc(-c2[nH]ncc2C=O)cc1,-60.0
Cc1cccc(-n2nnc3c(=O)n(CC(=O)Nc4cc(C)on4)cnc32)c1,0.0
CCN(CC)CC(=O)N1c2ccccc2Sc2ccc(Cl)cc21,262.2
COc1ccc2nc(CC(C)(C)CC(=O)O)c[n+]([O-])c2c1,-2.7
CCc1nnc(NC(=O)CSc2nnc(Cc3ccccc3)n2-c2ccccc2)s1,-81.8
CCN(CC)S(=O)(=O)c1ccc2c(c1)nc(SCC(=O)N1CCOCC1)n2-c1ccccc1OC,0.0
COc1ccc(Cl)cc1N(C(C)C(=O)NC1CCCC1)S(C)(=O)=O (stereo not drawn),-2.3
Cc1ccc(N=Nc2ccc(O)c3ncccc23)cc1C,278.6*
CCC(=O)N1C(=O)C2(Nc3ccccc3N2)c2ccccc21,8.1
O=C(N/N=C/c1cccc(C(F)(F)F)c1)C1CCN(c2ncc(C(F)(F)F)cc2Cl)CC1,-3.3
COc1ccc(N=Cc2sc(O)c3ccccc23)cc1,0.0
CC(C)(C)c1cc(NC(=O)CCSc2nnc3ccccn23)cc(C(C)(C)C)c1,205.6
CC(=O)Nc1ccc(NC(=O)/C(Cl)=C/c2ccccc2)cc1,7.0
O=C(c1ccc(Oc2ccccc2)cc1)c1nc2c(n1O)CCCC2,0.0
Cc1nn(C(C)c2n[nH]c(=S)n2-c2cccc(Cl)c2)c(C)c1[N+](=O)[O-] (stereo not drawn),200.0
CCC(=O)Nc1sc2c(c1C#N)CC(C)(CC)OC2 (stereo not drawn),8.6
O=C(Nc1cccc2ccccc12)N1CCN(c2ncccn2)CC1,-2.3
Cc1cc(C(F)(F)F)nn1CC(=O)N(C)C1CCCCC1,-6.7
O=C(NC(=O)c1ccncc1)NC(c1ccccc1)c1ccccc1,-8.1
Cc1ccnc(N(C(=O)c2cccs2)C(=O)c2cccs2)c1,83.9*
Cc1[nH]c2ccccc2c1-c1csc(NC(=O)CN2CCOCC2)n1,-5.3
SMILES,INS promoter act
CCC1CCCCN1c1ccc([N+](=O)[O-])cc1/C=N/NC(=O)Cn1c2ccccc2c(=O)c2ccccc21 (stereo not drawn),-2.7
CCOc1cc(C(=O)NC(=S)Nn2cnnc2)cc(OCC)c1OCC,0.0
O=c1c2ccsc2ncn1Cc1ccccc1F,9.7
Cc1nnc(NC(=O)CSc2nnc(C)n2Cc2ccccc2)s1,0.0
N#Cc1nc(-c2cccc(Cl)c2)oc1NCc1cccnc1,0.0
CS(=O)(=O)N(CC(=O)NCc1ccccn1)Cc1ccc(Cl)cc1,3.4
Cc1cc(C)n(CC(O)CN2c3ccccc3Sc3ccccc32)n1 (stereo not drawn),209.1*
O=C(c1ccc(N2CCOCC2)cc1)c1cccs1,7.1
O=S(=O)(c1ccc(Cl)c(NC(=S)Nc2cccc(O)c2)c1)N1CCOCC1,0.0
O=C1c2cccc3c(O)ccc(c23)C(=O)N1Cc1ccccc1,233.3*
CCCCCC(=O)N1CCCC(c2nc(-c3ccc(OC)cc3)no2)C1 (stereo not drawn),77.1*
CCCCC/C(=N\NC(=O)CCC(=O)NCc1ccccc1)c1ccccc1,371.4*
O=C(CSc1nnc(-c2ccccc2)n1Cc1ccccc1)NNC(=O)c1ccccc1O,-8.3
COc1c(S(=O)(=O)N2CCCCC2)ccc2c(S(=O)(=O)N3CCCCC3)cccc12,242.9
COC(=O)Cn1c(=NC(=O)c2cc(OC)cc(OC)c2)sc2cc(OC)ccc21,-3.2
Cc1cccc(NC(=O)C2c3ccccc3Oc3ccccc32)n1,-7.1
O=C(CSc1nnc(-c2ccco2)o1)c1ccccc1Cl,0.0
O=C(N/N=C/c1c[nH]c2ccccc12)c1[nH]c2ccc(Br)cc2c1-c1ccccc1,233.3
C=CCn1c(=NC(=O)CN2C(=O)CCC2=O)sc2cc(S(N)(=O)=O)ccc21,0.0
CN(C)c1nc2n(c(=O)n1)C(C#N)CS2 (stereo not drawn),0.0
O=C(COC(=O)c1cn(-c2ccccc2)nc1-c1cccnc1)NC1CC1,8.3
CCOC(=O)c1cc2sc(C)cc2n1CC(=O)N(CC)CC,8.1
CCc1nnc(NC(=O)C2Cc3ccccc3CN2S(=O)(=O)c2c(C)c(C)cc(C)c2C)s1 (stereo not drawn),2.9
COc1ccc(C2Nc3ccccc3C(=O)N2c2ccccc2)cc1COc1ccccn1 (stereo not drawn),220.0*
CC(C)(C)c1ccc(S(=O)(=O)N2CCN(c3ncccn3)CC2)cc1,266.7*
SMILES,INS promoter act
O=C(Nc1ccc(F)cc1F)c1cc(=O)n(-c2ccccc2)c(=O)[nH]1,0.0
COc1cc(/C=C/C(=O)O)ccc1OCc1cnc(Cl)s1,0.0
CCOC(=O)C(=O)NC(C)CCc1ccccc1 (stereo not drawn),-6.7
OCCC1CN(CC(c2ccccc2)c2ccccc2)CCN1C1CCCC1 (stereo not drawn),0.0
COc1ccc(NC(=O)CSc2ccc3c4c(cccc24)C(=O)c2ccccc2-3)cc1,110.7
CCOC(=O)COc1ccc(S(=O)(=O)Nc2ccc3c(c2)OCCO3)cc1,460.0*
CCOc1cccc(CNc2ccc(O)cc2)c1OCc1ccc(Cl)cc1Cl,91.4*
CCOC(=O)c1[nH]c(C)c(C(=O)OCC(=O)N(CC)C2CCS(=O)(=O)C2)c1C (stereo not drawn),-5.7
O=[N+]([O-])c1ccc(-c2ccc(/C=N/Nc3nc(NCc4ccccc4)nc(N4CCOCC4)n3)o2)cc1,200.0*
Cc1ccc(C(=O)C(OC(=O)CNC(=O)c2ccc(Cl)cc2)c2ccccc2)cc1 (stereo not drawn),2.9
COc1cc2c3nnc(-c4ccccc4)c-3cn(Cc3ccc(F)cc3)c2cc1OC,5.6
O=C(NCc1ccccc1)N1CCN(c2ccc(F)cc2)CC1,7.0
COc1ccc(CNc2nc3ccccc3n2CCN2CCOCC2)cc1,462.5*
Cc1ccc(-c2nnn(CC(=O)N(CC3CCCO3)C(C(=O)NC3CCCC3)c3ccc(F)cc3)n2)o1 (stereo not drawn),500.0*
Nn1c(SCC(=O)NC(=O)NCc2ccco2)nnc1-c1ccc(OC(F)F)cc1,1.8
COC(=O)c1cn(C(=O)c2ccc(Br)o2)c2ccccc12,0.0
COC(=O)C(C)Sc1nc2c(c(-c3ccc(OC)cc3)c1C#N)-c1ccccc1C2=O (stereo not drawn),-81.8
CCC1CCCCN1CCCNC(=O)CNC(=O)Cn1ccc2ccccc2c1=O (stereo not drawn),3.2
Cc1c(C(=O)N2CCc3ccccc32)cnn1C,0.0
CCOC(=O)C1=C(SCC(=O)Nc2ccccc2)NC(=O)C(C#N)C12CCCCC2 (stereo not drawn),0.0
CCOC(=O)Cc1csc(NC(=S)NC(=O)c2cccc([N+](=O)[O-])c2)n1,146.7
Cn1c(SCC(=O)C(C)(C)C)nnc1-c1ccncc1,0.0
COC(=O)c1c(NC(=O)c2nn(C)cc2Cl)sc2c1CCCC2,3.1
CCCCNC(=O)CSc1nnc(-c2ccc(S(=O)(=O)N3CCCC3)cc2)n1C,105.6
C=CCn1c(=O)n(C(=O)OCC)c2cc(Br)ccc21,0.0
COC(=O)Cn1c(C)nc2c(sc3nc(C)cc(C)c32)c1=O,5.4
CCN=C1SC(CC(=O)NCCc2ccc(OC)c(OC)c2)C(=O)N1CC (stereo not drawn),0.0
Cn1cc(/C=C2/SC(=O)N(CC(=O)Nc3ccc4c(c3)OCO4)C2=O)c2ccccc21,3.6
Cc1nc2cc(-c3cccc(F)c3)nn2c(N2CCN(C(=O)c3ccco3)CC2)c1C,-4.3
O=C(NCCc1ccccc1)c1cc(=O)c2ccccc2o1,-5.9
